Source: ChEMBL document CHEMBL1667766, “Synthesis of elastin based peptides conjugated to benzisoxazole as a new class of potent antimicrobials--A novel approach to enhance biocompatibility” (2011)
Values after ≈ are worked out from the molar mass of the structure shown. *1 amine or outer side, *2 acyl side, *3 side chain or, on linkers, in order; H or OH if unused. Where a SMILES comes first, the peptide text is derived from it. [ ]: non-standard residue; d: D form. The star is where a group is joined. X2 = CC(C)[C@H](N[*:1])C(=O)NC(=O)[*:2]; X1 = Fc1ccc2c(C3CCN(*)CC3)noc2c1; Boc = CC(C)(C)OC(=O)*; OcHex = C1CCC(O*)CC1

Columns and labels:
Type in all cases: functional
[1] = test system: Escherichia coli; experiment: Antimicrobial activity against Escherichia coli after 72 hrs by microdilution method
[2] = test system: Xanthomonas oryzae; experiment: Antimicrobial activity against Xanthomonas oryzae after 72 hrs by microdilution method
[3] = test system: Klebsiella pneumoniae; experiment: Antimicrobial activity against Klebsiella pneumoniae after 72 hrs by microdilution method
[4] = test system: Staphylococcus; experiment: Antimicrobial activity against coagulase positive Staphylococcus after 72 hrs by microdilution method
[5] = test system: Aspergillus niger; experiment: Antifungal activity against Aspergillus niger after 72 hrs by microdilution method
[6] = test system: Aspergillus flavus; experiment: Antifungal activity against Aspergillus flavus after 72 hrs by microdilution method
[7] = test system: Fusarium oxysporum; experiment: Antifungal activity against Fusarium oxysporum after 72 hrs by microdilution method
[8] = test system: Escherichia coli; experiment: Antimicrobial activity against Escherichia coli after 24 hrs by agar well diffusion method
Summary of the method: (§1)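 Bacteria grown in nutrient broth at 37 °C for 24 h, subcultured in 25 mL broth at room temperature, then spread on nutrient agar. Wells (6 mm cork borer) filled with 0.1 mL test solution in DMSO, prepared from a 1 mg/mL stock. Amoxicillin as reference, DMSO as negative control. Plates kept 24 h at 37 °C; inhibition zone measured in mm.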

[9] = test system: Xanthomonas oryzae; experiment: Antimicrobial activity against Xanthomonas oryzae after 24 hrs by agar well diffusion method
[10] = test system: Klebsiella pneumoniae; experiment: Antimicrobial activity against Klebsiella pneumoniae after 24 hrs by agar well diffusion method; summary of the method: as §1
[11] = test system: Staphylococcus; experiment: Antimicrobial activity against coagulase positive Staphylococcus after 24 hrs by agar well diffusion method; summary of the method: as §1
[12] = test system: Aspergillus niger; experiment: Antifungal activity against Aspergillus niger after 24 hrs by agar well diffusion method
Summary of the method: (§2)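 Fungi subcultured in 25 mL nutrient broth for one day to give inoculum, then spread on solidified Sabouraud agar. Wells punched with a 6 mm cork borer and filled with 0.1 mL test solution in DMSO, prepared from a 1 mg/mL stock. Bavistin as reference, DMSO as negative control. Read-out is inhibition zone diameter (mm).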

[13] = test system: Aspergillus flavus; experiment: Antifungal activity against Aspergillus flavus after 24 hrs by agar well diffusion method; summary of the method: as §2
[14] = test system: Fusarium oxysporum; experiment: Antifungal activity against Fusarium oxysporum after 24 hrs by agar well diffusion method; summary of the method: as §2

SMILES | MIC [1] | MIC [2] | MIC [3] | MIC [4] | MIC [5] | MIC [6] | MIC [7] | inhibition zone (IZ) [8] | inhibition zone (IZ) [9] | inhibition zone (IZ) [10] | inhibition zone (IZ) [11] | inhibition zone (IZ) [12] | inhibition zone (IZ) [13] | inhibition zone (IZ) [14]
CC(C)(C)OC(=O)N[C@@H](Cc1ccccc1)C(=O)O | > 50 µg/mL | > 50 µg/mL | > 50 µg/mL | > 50 µg/mL | > 50 µg/mL | > 50 µg/mL | > 50 µg/mL |  |  |  |  |  |  | 
N[C@@H](Cc1ccccc1)C(=O)N1CCC(c2noc3cc(F)ccc23)CC1.O=C(O)C(F)(F)F | 20 µg/mL | 15 µg/mL | 16 µg/mL | 18 µg/mL | 18 µg/mL | 22 µg/mL | 21 µg/mL | 14 mm | 11 mm | 10 mm | 9 mm | 16 mm | 11 mm | 14 mm
N[C@@H](Cc1c[nH]c2ccccc12)C(=O)N1CCC(c2noc3cc(F)ccc23)CC1.O=C(O)C(F)(F)F | 38 µg/mL | 26 µg/mL | 31 µg/mL | 36 µg/mL | 32 µg/mL | 41 µg/mL | 39 µg/mL | 8 mm | 6 mm | 5 mm | 4 mm | 11 mm | 4 mm | 7 mm
N[C@@H](Cc1ccc(O)cc1)C(=O)N1CCC(c2noc3cc(F)ccc23)CC1.O=C(O)C(F)(F)F | 40 µg/mL | 29 µg/mL | 34 µg/mL | 39 µg/mL | 34 µg/mL | 43 µg/mL | 41 µg/mL | 7 mm | 5 mm | 4 mm | 4 mm | 10 mm | 3 mm | 6 mm
CC[C@@H](C)[C@H](NC(=O)CNC(=O)CN)C(=O)N1CCC[C@H]1C(=O)N1CCC(c2noc3cc(F)ccc23)CC1.O=C(O)C(F)(F)F | 15 µg/mL | 12 µg/mL | 12 µg/mL | 14 µg/mL | 13 µg/mL | 16 µg/mL | 17 µg/mL | 20 mm | 15 mm | 14 mm | 12 mm | 22 mm | 14 mm | 18 mm
Fc1ccc2c(C3CCNCC3)noc2c1 | > 50 µg/mL | > 50 µg/mL | > 50 µg/mL | > 50 µg/mL | > 50 µg/mL | > 50 µg/mL | > 50 µg/mL | 3 mm | 4 mm | 3 mm | 3 mm | 3 mm | 2 mm | 4 mm
CC[C@@H](C)[C@H](NC(=O)CNC(=O)CNC(=O)OC(C)(C)C)C(=O)N1CCC[C@H]1C(=O)O | > 50 µg/mL | > 50 µg/mL | > 50 µg/mL | > 50 µg/mL | > 50 µg/mL | > 50 µg/mL | > 50 µg/mL |  |  |  |  |  |  | 
CC(C)(C)OC(=O)N[C@@H](Cc1c[nH]c2ccccc12)C(=O)O | > 50 µg/mL | > 50 µg/mL | > 50 µg/mL | > 50 µg/mL | > 50 µg/mL | > 50 µg/mL | > 50 µg/mL |  |  |  |  |  |  | 
CC(C)[C@H](NC(=O)CNC(=O)[C@@H]1CCCN1C(=O)[C@H](Cc1ccccc1)NC(=O)CNC(=O)[C@H](CCC(=O)OC1CCCCC1)NC(=O)CNC(=O)OC(C)(C)C)C(=O)NCC(=O)N[C@H](C(=O)N1CCC[C@H]1C(=O)NCC(=O)N[C@H](C(=O)NCC(=O)N[C@H](C(=O)N1CCC[C@H]1C(=O)NCC(=O)N[C@H](C(=O)NCC(=O)N[C@H](C(=O)N1CCC[C@H]1C(=O)NCC(=O)N[C@@H](Cc1ccccc1)C(=O)NCC(=O)N[C@@H](Cc1ccccc1)C(=O)N1CCC[C@H]1C(=O)NCC(=O)N[C@@H](Cc1ccccc1)C(=O)NCC(=O)N[C@@H](Cc1ccccc1)C(=O)N1CCC[C@H]1C(=O)O)C(C)C)C(C)C)C(C)C)C(C)C)C(C)C (Boc-GE(OcHex)GFPGVGVPGVGVPGVGVPGFGFPGFGFP-OH) | > 50 µg/mL | > 50 µg/mL | > 50 µg/mL | > 50 µg/mL | > 50 µg/mL | > 50 µg/mL | > 50 µg/mL |  |  |  |  |  |  | 
CC(C)[C@H](NC(=O)CNC(=O)[C@@H]1CCCN1C(=O)[C@H](Cc1ccccc1)NC(=O)CNC(=O)[C@H](Cc1ccccc1)NC(=O)CNC(=O)[C@@H]1CCCN1C(=O)[C@H](Cc1ccccc1)NC(=O)CNC(=O)[C@@H](NC(=O)CNC(=O)[C@@H]1CCCN1C(=O)[C@@H](NC(=O)NC(=O)[C@@H](NC(=O)CNC(=O)[C@@H]1CCCN1C(=O)[C@H](Cc1ccccc1)NC(=O)CNC(=O)[C@H](CCC(=O)OC1CCCCC1)NC(=O)CNC(=O)OC(C)(C)C)C(C)C)C(C)C)C(C)C)C(=O)NCC(=O)N[C@H](C(=O)N1CCC[C@H]1C(=O)NCC(=O)N[C@H](C(=O)NCC(=O)N[C@@H](Cc1ccccc1)C(=O)N1CCC[C@H]1C(=O)O)C(C)C)C(C)C (Boc-GE(OcHex)GFPG[X2]VPGVGFPGFGFPGVGVPGVGFP-OH) | > 50 µg/mL | > 50 µg/mL | > 50 µg/mL | > 50 µg/mL | > 50 µg/mL | > 50 µg/mL | > 50 µg/mL |  |  |  |  |  |  | 
CC(C)(C)OC(=O)NCC(=O)N[C@@H](Cc1ccccc1)C(=O)NCC(=O)N[C@@H](Cc1ccccc1)C(=O)N1CCC[C@H]1C(=O)O (Boc-GFGFP-OH) | > 50 µg/mL | > 50 µg/mL | > 50 µg/mL | > 50 µg/mL | > 50 µg/mL | > 50 µg/mL | > 50 µg/mL |  |  |  |  |  |  | 
C[C@H](NC(=O)CNC(=O)CNC(=O)OC(C)(C)C)C(=O)N1CCC[C@H]1C(=O)O (Boc-GGAP-OH) | > 50 µg/mL | > 50 µg/mL | > 50 µg/mL | > 50 µg/mL | > 50 µg/mL | > 50 µg/mL | > 50 µg/mL |  |  |  |  |  |  | 
CC(C)(C)OC(=O)NCC(=O)NCC(=O)N[C@@H](Cc1ccccc1)C(=O)N1CCC[C@H]1C(=O)O (Boc-GGFP-OH) | > 50 µg/mL | > 50 µg/mL | > 50 µg/mL | > 50 µg/mL | > 50 µg/mL | > 50 µg/mL | > 50 µg/mL |  |  |  |  |  |  | 
CC(C)[C@H](NC(=O)CNC(=O)OC(C)(C)C)C(=O)NCC(=O)N[C@H](C(=O)N1CCC[C@H]1C(=O)O)C(C)C (Boc-GVGVP-OH) | > 50 µg/mL | > 50 µg/mL | > 50 µg/mL | > 50 µg/mL | > 50 µg/mL | > 50 µg/mL | > 50 µg/mL |  |  |  |  |  |  | 
CC(C)[C@H](NC(=O)CNC(=O)[C@@H]1CCCN1C(=O)[C@H](Cc1ccccc1)NC(=O)CNC(=O)[C@H](CCC(=O)O)NC(=O)CN)C(=O)NCC(=O)N[C@H](C(=O)N1CCC[C@H]1C(=O)NCC(=O)N[C@H](C(=O)NCC(=O)N[C@H](C(=O)N1CCC[C@H]1C(=O)NCC(=O)N[C@H](C(=O)NCC(=O)N[C@H](C(=O)N1CCC[C@H]1C(=O)NCC(=O)N[C@@H](Cc1ccccc1)C(=O)NCC(=O)N[C@@H](Cc1ccccc1)C(=O)N1CCC[C@H]1C(=O)NCC(=O)N[C@@H](Cc1ccccc1)C(=O)NCC(=O)N[C@@H](Cc1ccccc1)C(=O)N1CCC[C@H]1C(=O)N1CCC(c2noc3cc(F)ccc23)CC1)C(C)C)C(C)C)C(C)C)C(C)C)C(C)C.O=C(O)C(F)(F)F (H-GEGFPGVGVPGVGVPGVGVPGFGFPGFGFP-X1) | 10 µg/mL | 9 µg/mL | 9 µg/mL | 11 µg/mL | 3 µg/mL | 3 µg/mL | 4 µg/mL | 15 mm | 18 mm | 17 mm | 20 mm | 36 mm | 32 mm | 31 mm
CC(C)[C@H](NC(=O)CNC(=O)[C@@H]1CCCN1C(=O)[C@H](Cc1ccccc1)NC(=O)CNC(=O)[C@H](Cc1ccccc1)NC(=O)CNC(=O)[C@@H]1CCCN1C(=O)[C@H](Cc1ccccc1)NC(=O)CNC(=O)[C@@H](NC(=O)CNC(=O)[C@@H]1CCCN1C(=O)[C@@H](NC(=O)NC(=O)[C@@H](NC(=O)CNC(=O)[C@@H]1CCCN1C(=O)[C@H](Cc1ccccc1)NC(=O)CNC(=O)[C@H](CCC(=O)O)NC(=O)CN)C(C)C)C(C)C)C(C)C)C(=O)NCC(=O)N[C@H](C(=O)N1CCC[C@H]1C(=O)NCC(=O)N[C@H](C(=O)NCC(=O)N[C@@H](Cc1ccccc1)C(=O)N1CCC[C@H]1C(=O)N1CCC(c2noc3cc(F)ccc23)CC1)C(C)C)C(C)C.O=C(O)C(F)(F)F (H-GEGFPG[X2]VPGVGFPGFGFPGVGVPGVGFP-X1) | 12 µg/mL | 10 µg/mL | 10 µg/mL | 13 µg/mL | 4 µg/mL | 4 µg/mL | 5 µg/mL | 12 mm | 14 mm | 11 mm | 16 mm | 34 mm | 28 mm | 28 mm
CC1(C)S[C@@H]2[C@H](NC(=O)[C@H](N)c3ccc(O)cc3)C(=O)N2[C@H]1C(=O)O [AMOXICILLIN] | 24 µg/mL (≈ 65.7 µM) | 18 µg/mL (≈ 49.3 µM) | 20 µg/mL (≈ 54.7 µM) | 23 µg/mL (≈ 62.9 µM) |  |  |  | 11 mm | 8 mm | 8 mm | 7 mm |  |  | 
COC(=O)Nc1nc2ccccc2[nH]1 [CARBENDAZIM] |  |  |  |  | 22 µg/mL (≈ 115 µM) | 26 µg/mL (≈ 136 µM) | 25 µg/mL (≈ 131 µM) |  |  |  |  | 12 mm | 7 mm | 10 mm
